Measured values published in ChEMBL document CHEMBL3414536 (Eur J Med Chem, 2015).
pIC50: −log10 of the molar value.

Legend:
[1] = Aqueous solubility of the compound; format: physicochemical; details: buffer
Method in brief: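 Solubility measured at pH 7.4, room temperature, by a previously described protocol; reported in µg/ml.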

Hs 683 = test: Cytostatic activity against human Hs683 cells after 72 hrs by videomicroscopy; format: functional, cell-based; details: Hs 683, 72 h
SK-MEL-28 [2] = test: Cytotoxicity against human SK-MEL-28 cells by MTT assay; format: functional, cell-based
Method in brief: (§1)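 Human cancer cell lines were cultured for three days with or without compound at 10 nM to 100 µM and read by MTT colorimetric assay. IC50 is the concentration reducing global growth by 50% relative to untreated controls.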

[3] = Cytotoxicity against human Hs683 cells by MTT assay; format: functional, cell-based; details: Hs 683; method in brief: as §1
A549 = test: Cytotoxicity against human A549 cells by MTT assay; format: functional, cell-based; method in brief: as §1
[4] = Cytotoxicity against human U373 cells by MTT assay; format: functional, cell-based, U-373MG ATCC; details: U373 MG; method in brief: as §1
T98G = test: Cytotoxicity against human T98G cells by MTT assay; format: functional, cell-based; method in brief: as §1
[5] = Cytostatic activity against human U373 cells after 72 hrs by videomicroscopy; format: functional, cell-based, U-373MG ATCC; details: U373 MG
SK-MEL-28 [6] = test: Cytostatic activity against human SK-MEL-28 cells after 72 hrs by videomicroscopy; format: functional, cell-based; details: SK-MEL-28, 72 h

| Compound | solubility ([1]; read-out: solubility) [µg/mL] | pIC50 (Hs 683) | pIC50 (SK-MEL-28 [2]) | pIC50 [3] | pIC50 (A549) | pIC50 [4] | pIC50 (T98G) | other results |
| --- | --- | --- | --- | --- | --- | --- | --- | --- |
| Cc1c2c(cc[n+]1Cc1ccccc1)c1ccc(OCC3CCCCC3)cc1n2CC1CCCCC1.[Br-] | < 1.7 | 6.40 | – | – | – | – | – | – |
| Cc1c2c(cc[n+]1CCC(C)C)c1ccc(OCCC(C)C)cc1n2CCc1nnn[nH]1 | – | – | < 4.00 | < 4.00 | < 4.00 | – | – | – |
| CCCn1c2cc(OCCC(C)C)ccc2c2cc[n+](CCC)c(C)c21.[Br-] | 185 | – | 6.05 | 7.40 | 6.52 | 6.22 | 5.92 | – |
| Cc1c2c(cc[n+]1CCC(C)C)c1ccc(OCCO)cc1n2CCO.[Br-] | > 219 | – | < 4.00 | < 4.00 | < 4.00 | < 4.00 | – | – |
| Cc1c2c(cc[n+]1CCO)c1ccc(OCCO)cc1n2CCO.[Br-] | > 206 | – | 4.29 | < 4.00 | 4.29 | < 4.00 | – | – |
| Cc1c2c(cc[n+]1CC(=O)c1ccccc1)c1ccc(OCc3ccccc3)cc1n2Cc1ccccc1 | – | 4.59 | – | – | – | – | – | – |
| Cc1c2c(cc[n+]1Cc1ccccc1F)c1ccc(OCC3CCCCC3)cc1n2CC1CCCCC1 | – | 6.52 | – | – | – | – | – | – |
| CCCOc1ccc2c3cc[n+](CCC(C)C)c(C)c3n(CCC)c2c1.[Br-] | 196 | – | 5.52 | 6.00 | 5.70 | 4.66 | 5.40 | – |
| Cc1c2c(cc[n+]1CCC(C)C)c1ccc(OCc3ccccc3)cc1n2Cc1ccccc1 | – | 6.40 | – | – | – | – | – | – |
| CCCn1c2cc(OCc3ccccc3)ccc2c2cc[n+](CCC(C)C)c(C)c21.[Br-] | 164 | 6.00 | 6.00 | 6.52 | 6.52 | 5.70 | 5.82 | pIC50 [5]: 6.00; pIC50 (SK-MEL-28 [6]): 6.00 |
| Cc1c2c(cc[n+]1Cc1ccccc1)c1ccc(OCCC(C)C)cc1n2CCC(C)C | – | 5.51 | – | – | – | – | – | – |
| CCCOc1ccc2c3cc[n+](CC)c(C)c3n(CCC)c2c1.[Br-] | 174 | – | 5.10 | 5.70 | 6.15 | 4.46 | 4.66 | – |
| CCCn1c2cc(OCc3ccccc3)ccc2c2cc[n+](CC)c(C)c21.[Br-] | 207 | – | 5.40 | 5.52 | 5.70 | 4.66 | 4.96 | – |
| Cc1c2c(cc[n+]1Cc1ccc(F)cc1)c1ccc(OCc3cccc(F)c3)cc1n2Cc1cccc(F)c1.[Br-] | – | – | – | – | – | – | – | solubility [1]: 2.4 µg/mL |
| Cc1nccc2c3ccc(OCc4cccc(F)c4)cc3n(Cc3cccc(F)c3)c12 | – | 4.77 | – | – | – | – | – | – |
| Cc1c2c(cc[n+]1Cc1ccccc1F)c1ccc(OCc3ccccc3)cc1n2Cc1ccccc1 | – | 6.40 | – | – | – | – | – | – |
| Cc1c2c(cc[n+]1CCC(C)C)c1ccc(OCCC(C)C)cc1n2CCC(C)C | – | 6.52 | – | – | – | – | – | – |
| Cc1c2c(cc[n+]1Cc1ccccc1)c1ccc(OCc3ccccc3)cc1n2Cc1ccccc1.[Br-] | 72.5 | – | – | – | – | – | – | – |
| CCCn1c2cc(OCCC(C)C)ccc2c2cc[n+](CC)c(C)c21.[Br-] | 186 | 6.00 | 6.00 | 7.05 | 6.70 | 6.22 | 6.05 | pIC50 [5]: 6.00; pIC50 (SK-MEL-28 [6]): 6.00 |
| CCCn1c2cc(OCc3ccccc3)ccc2c2cc[n+](Cc3ccccc3F)c(C)c21 | – | 6.30 | – | – | – | – | – | – |
| CCCn1c2cc(OCc3ccccc3)ccc2c2cc[n+](CC(C)C)c(C)c21.[Br-] | 207 | – | 6.22 | 6.40 | 6.10 | 6.00 | 5.42 | – |
